Data as given in ChEMBL document CHEMBL4477190, “Marine-Derived Secondary Metabolite, Griseusrazin A, Suppresses Inflammation through Heme Oxygenase-1 Induction in Activated RAW264.7 Macrophages” (J Nat Prod, 2016).
Activity calls are given as the source filed them. The rule behind the calls is not given here.

Legend:
[1] = biological target: T1, Nuclear factor erythroid 2-related factor 2 (Mus musculus) (UniProt Q60795); test: Increase in nuclear Nrf2 translocation in LPS-stimulated mouse RAW264.7 cells assessed as nuclear Nrf2 level at 20 and 40 uM measured up to 120 mins by Western blot analysis; type: cell-based
T1 sequence (whole entry): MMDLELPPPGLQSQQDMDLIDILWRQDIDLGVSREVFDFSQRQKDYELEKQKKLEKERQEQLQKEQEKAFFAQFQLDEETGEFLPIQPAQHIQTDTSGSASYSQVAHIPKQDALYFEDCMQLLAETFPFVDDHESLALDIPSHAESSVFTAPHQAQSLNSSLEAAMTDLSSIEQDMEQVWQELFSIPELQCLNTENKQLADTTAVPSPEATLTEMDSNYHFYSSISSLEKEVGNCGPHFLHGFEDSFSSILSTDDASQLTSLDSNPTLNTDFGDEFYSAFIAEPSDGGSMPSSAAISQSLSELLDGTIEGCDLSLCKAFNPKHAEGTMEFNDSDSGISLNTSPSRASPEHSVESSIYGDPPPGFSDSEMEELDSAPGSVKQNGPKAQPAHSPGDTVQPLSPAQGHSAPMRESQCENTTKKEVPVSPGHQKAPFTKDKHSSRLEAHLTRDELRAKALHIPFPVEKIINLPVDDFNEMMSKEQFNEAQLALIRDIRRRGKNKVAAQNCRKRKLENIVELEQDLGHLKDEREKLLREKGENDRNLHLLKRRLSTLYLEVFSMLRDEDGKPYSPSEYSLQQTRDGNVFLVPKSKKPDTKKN
Method in brief: (§1)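 Cells exposed to compound at 40 μM for 0–120 min in 20 min steps. Nuclei separated from cytosol with PER-Mammalian Protein Extraction buffer plus protease inhibitor cocktail and 1 mM PMSF. Nuclear and cytoplasmic Nrf2 read by Western blot. Representative blots from three independent experiments.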

[2] = system: RAW264.7; test: Reduction in TNF-alpha mRNA expression in LPS-stimulated mouse RAW264.7 cells at 20 and 40 uM pre-treated for 6 hrs prior to LPS-challenge measured after 24 hrs by real-time PCR analysis; type: functional, cell-based
Method in brief: (§2)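 RAW264.7 macrophages pretreated 6 h with compound, then given LPS (500 ng/mL) for 24 h. TNF-α, IL-1β and IL-6 protein measured by commercial kit (R&D Systems). mRNA levels measured by real-time PCR. Mean ± SD of three experiments; one-way ANOVA with Newman−Keuls test.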

[3] = system: RAW264.7; test: Reduction in IL6 mRNA expression in LPS-stimulated mouse RAW264.7 cells at 20 and 40 uM pre-treated for 6 hrs prior to LPS-challenge measured after 24 hrs by real-time PCR analysis; type: functional, cell-based; method in brief: as §2
[4] = system: RAW264.7; test: Reduction in COX2 expression in LPS-stimulated mouse RAW264.7 cells at 5 to 40 uM pre-treated for 6 hrs prior to LPS-challenge measured after 24 hrs by western blot analysis; type: functional, cell-based
Method in brief: (§3)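 RAW264.7 macrophages pretreated 6 h with compound, then stimulated 24 h with LPS (500 ng/mL). Nitrite in conditioned medium measured. PGE2 measured by commercial kit. iNOS and COX-2 read by Western blot in RIPA lysates (25 mM Tris-HCl pH 7.6, 150 mM NaCl, 1% NP-40, 1% deoxycholate, 0.1% SDS). Mean ± SD of three experiments.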

[5] = system: RAW264.7; test: Antiinflammatory activity in LPS-stimulated mouse RAW264.7 cells assessed as reduction in PGE2 production at 5 to 40 uM pre-treated for 6 hrs prior to LPS-challenge measured after 24 hrs; type: functional, cell-based; method in brief: as §3
[6] = system: RAW264.7; test: Reduction in COX2 expression in LPS-stimulated mouse RAW264.7 cells at 5 to 40 uM pre-treated for 6 hrs prior to LPS-challenge measured after 24 hrs by western blot analysis in presence of HO-1 competitive inhibitor SnPP by western blot analysis; type: functional, cell-based
Method in brief: (§4)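 RAW264.7 cells pretreated 6 h with compound (40 μM), with or without SnPP (50 μM), then stimulated 24 h with LPS (500 ng/mL). Nitrite in conditioned medium measured. PGE2, TNF-α, IL-1β and IL-6 measured by commercial kit (R&D Systems). iNOS and COX-2 read by Western blot. Mean ± SD of three experiments; one-way ANOVA with Newman−Keuls test.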

[7] = system: RAW264.7; test: Antiinflammatory activity in LPS-stimulated mouse RAW264.7 cells assessed as reduction in nitrite production at 5 to 40 uM pre-treated for 6 hrs prior to LPS-challenge measured after 24 hrs in presence of HO-1 competitive inhibitor SnPP by Griess reaction
[8] = system: RAW264.7; test: Antiinflammatory activity in LPS-stimulated mouse RAW264.7 cells assessed as reduction in PGE2 production at 5 to 40 uM pre-treated for 6 hrs prior to LPS-challenge measured after 24 hrs in presence of HO-1 competitive inhibitor SnPP
[9] = biological target: T1, Nuclear factor erythroid 2-related factor 2 (Mus musculus); test: Activation of Nrf2 in LPS-stimulated mouse RAW264.7 cells assessed as induction of HO-1 mRNA expression at 5 to 40 uM pre-treated for 6 hrs prior to LPS-challenge measured after 12 hrs; type: cell-based
Method in brief: (§5)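 RAW264.7 macrophages incubated 12 h with compound (5−40 μM). HO-1 mRNA measured, and HO-1 protein by Western blot. Mean ± SD of three experiments; representative blots from three independent experiments.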

[10] = system: RAW264.7; test: Reduction in iNOS expression in LPS-stimulated mouse RAW264.7 cells at 5 to 40 uM pre-treated for 6 hrs prior to LPS-challenge measured after 24 hrs by western blot analysis; type: functional, cell-based; method in brief: as §3
[11] = biological target: Transcription factor p65 (Mus musculus) (UniProt Q04207); test: Inhibition of LPS-stimulated NF-kappaB p65 nuclear translocation in mouse RAW264.7 cells at 20 and 40 uM pre-treated for 6 hrs prior to LPS-challenge measured after 30 mins by western blot analysis; type: cell-based
Method in brief: (§6)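 Cells pretreated 6 h with compound, then stimulated 30 min with LPS (500 ng/mL). Nuclear fractions probed by Western blot for p50 and p65. NF-κB DNA binding in nuclear extracts measured by TransAM ELISA kit. Mean ± SD of three experiments.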

[12] = system: RAW264.7; test: Reduction in TNF-alpha production in LPS-stimulated mouse RAW264.7 cells at 20 and 40 uM pre-treated for 6 hrs prior to LPS-challenge measured after 24 hrs; type: functional, cell-based; method in brief: as §2
[13] = system: RAW264.7; test: Reduction in IL-1beta mRNA expression in LPS-stimulated mouse RAW264.7 cells at 20 and 40 uM pre-treated for 6 hrs prior to LPS-challenge measured after 24 hrs by real-time PCR analysis; type: functional, cell-based; method in brief: as §2
[14] = system: RAW264.7; test: Antiinflammatory activity in LPS-stimulated mouse RAW264.7 cells assessed as reduction in IL-1beta production at 20 and 40 uM pre-treated for 6 hrs prior to LPS-challenge measured after 24 hrs in presence of competitive inhibitor of HO-1 SnPP; type: functional, cell-based; method in brief: as §4
[15] = biological target: T1, Nuclear factor erythroid 2-related factor 2 (Mus musculus); test: Activation of Nrf2 in LPS-stimulated mouse RAW264.7 cells assessed as induction of HO-1 protein expression at 5 to 40 uM pre-treated for 6 hrs prior to LPS-challenge measured after 12 hrs by western blot analysis; type: cell-based; method in brief: as §5
[16] = system: RAW264.7; test: Inhibition of LPS-stimulated NF-kappaB p50 nuclear translocation in mouse RAW264.7 cells at 20 and 40 uM pre-treated for 6 hrs prior to LPS-challenge measured after 30 mins by western blot analysis; type: cell-based; method in brief: as §6
[17] = biological target: T1, Nuclear factor erythroid 2-related factor 2 (Mus musculus); test: Increase in nuclear Nrf2 translocation in LPS-stimulated mouse RAW264.7 cells assessed as cytosolic Nrf2 level at 20 and 40 uM measured up to 120 mins by Western blot analysis; type: cell-based; method in brief: as §1
[18] = biological target: Transcription factor p65 (Mus musculus) (UniProt Q04207); test: Inhibition of LPS-stimulated DNA binding activity of NF-kappaB p65 in mouse RAW264.7 cells assessed as at 20 and 40 uM pre-treated for 6 hrs prior to LPS-challenge measured after 30 mins by ELISA method; type: cell-based; method in brief: as §6
[19] = system: RAW264.7; test: Antiinflammatory activity in LPS-stimulated mouse RAW264.7 cells assessed as reduction in nitrite production at 5 to 40 uM pre-treated for 6 hrs prior to LPS-challenge measured after 24 hrs by Griess reaction; type: functional, cell-based; method in brief: as §3
[20] = system: RAW264.7; test: Reduction in iNOS expression in LPS-stimulated mouse RAW264.7 cells at 5 to 40 uM pre-treated for 6 hrs prior to LPS-challenge measured after 24 hrs by western blot analysis in presence of HO-1 competitive inhibitor SnPP by western blot analysis; type: functional, cell-based; method in brief: as §4
[21] = system: RAW264.7; test: Reduction in IL6 production in LPS-stimulated mouse RAW264.7 cells at 20 and 40 uM pre-treated for 6 hrs prior to LPS-challenge measured after 24 hrs; type: functional, cell-based; method in brief: as §2
[22] = system: RAW264.7; test: Antiinflammatory activity in LPS-stimulated mouse RAW264.7 cells assessed as reduction in TNF-alpha production at 20 and 40 uM pre-treated for 6 hrs prior to LPS-challenge measured after 24 hrs iin presence of HO-1 competitive inhibitor SnPP; type: functional, cell-based; method in brief: as §4
[23] = system: RAW264.7; test: Antiinflammatory activity in LPS-stimulated mouse RAW264.7 cells assessed as reduction in IL6 production at 20 and 40 uM pre-treated for 6 hrs prior to LPS-challenge measured after 24 hrs in presence of HO-1 competitive inhibitor SnPP; type: functional, cell-based; method in brief: as §4
[24] = system: RAW264.7; test: Reduction in IL-1beta production in LPS-stimulated mouse RAW264.7 cells at 20 and 40 uM pre-treated for 6 hrs prior to LPS-challenge measured after 24 hrs; type: functional, cell-based; method in brief: as §2

Chain of Transcription factor p65 (Mus musculus) (Q04207 whole entry): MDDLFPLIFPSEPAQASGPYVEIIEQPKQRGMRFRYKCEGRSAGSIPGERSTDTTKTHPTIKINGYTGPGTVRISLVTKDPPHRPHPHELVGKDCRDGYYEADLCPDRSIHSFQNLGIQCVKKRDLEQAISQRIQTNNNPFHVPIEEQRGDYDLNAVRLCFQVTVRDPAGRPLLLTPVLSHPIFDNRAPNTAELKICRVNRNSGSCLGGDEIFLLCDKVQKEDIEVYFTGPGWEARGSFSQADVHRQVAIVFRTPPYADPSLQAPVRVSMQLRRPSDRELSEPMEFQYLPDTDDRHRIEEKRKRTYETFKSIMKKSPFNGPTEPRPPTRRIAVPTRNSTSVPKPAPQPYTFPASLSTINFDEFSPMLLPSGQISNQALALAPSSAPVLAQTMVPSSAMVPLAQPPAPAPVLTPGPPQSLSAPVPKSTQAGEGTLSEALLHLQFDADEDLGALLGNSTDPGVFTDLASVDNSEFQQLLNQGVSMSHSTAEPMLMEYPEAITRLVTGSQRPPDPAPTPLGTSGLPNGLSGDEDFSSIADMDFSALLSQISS

- Activity [1]: Active
- Activity [9]: Active
- inhibition [11]: Active
- Activity [15]: Active
- Activity [17]: Active
- inhibition [18]: Active
SMILES: Cc1nc(Cc2ccc(N(C)C=O)cc2)c(C)nc1Cc1ccc(N(C)C=O)cc1
- Activity [2]: Dose-dependent effect
- Activity [3]: Dose-dependent effect
- Activity [4]: Dose-dependent effect
- Activity [5]: Dose-dependent effect
- Activity [6]: inactive
- Activity [7]: inactive
- Activity [8]: inactive
- Activity [10]: Dose-dependent effect
- Activity [12]: Dose-dependent effect
- Activity [13]: Dose-dependent effect
- Activity [14]: inactive
- inhibition [16]: Active
- Activity [19]: Dose-dependent effect
- Activity [20]: inactive
- Activity [21]: Dose-dependent effect
- Activity [22]: inactive
- Activity [23]: inactive
- Activity [24]: Dose-dependent effect
